# CXCR6 block = inhibitors of human CXCR6 receptor | inhibition, % at 20 µM | CHO-K1 PathHunter CXCR6 beta-arrestin, luminescence | 360,000 tested, 0.36% active | AID 602244; in the data active means inhibition above about 34%, passing the limit was not always enough;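 further: antagonist mode with CXCL16 agonist at 10 nM final; 0% = 10 nM CXCL16 with DMSO and 100% = unstimulated wells without agonist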
# Target sequence (O00574 whole entry, looked up): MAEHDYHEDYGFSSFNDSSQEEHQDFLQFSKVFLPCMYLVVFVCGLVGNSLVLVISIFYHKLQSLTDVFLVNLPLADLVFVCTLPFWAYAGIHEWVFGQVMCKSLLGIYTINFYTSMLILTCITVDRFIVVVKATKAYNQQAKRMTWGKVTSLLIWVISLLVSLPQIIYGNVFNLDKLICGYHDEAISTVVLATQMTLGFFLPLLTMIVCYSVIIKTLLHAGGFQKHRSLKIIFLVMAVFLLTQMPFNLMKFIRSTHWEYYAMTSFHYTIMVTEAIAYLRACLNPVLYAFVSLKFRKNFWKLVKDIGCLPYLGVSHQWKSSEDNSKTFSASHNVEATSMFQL
# CCR6 antag = CCR6 (human) receptor antagonism; inhibition, % at 20 µM; 340,000 tested, 0.49% active; P51684; CHO-K1 CCR6 PathHunter beta-arrestin, luminescence, CCL20-stimulated; AID 493098;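 active means compounds whose inhibition of the agonist-driven luminescence signal at 20 µM reaches about 50%, limit read from the data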;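 further: cells stimulated with CCL20 at 14 nM final; plate controls were DMSO with CCL20 for no effect and DMSO without agonist for full effect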
# Beta2AR agonist = activates human beta-2 adrenergic receptor causing internalization; AID 504454; Am2.2-beta2AR cells, FAP receptor internalization, flow cytometry; P07550; response, % (concentration not given with the values); 340,000 tested, 0.43% active;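 active means response above a set limit, near 3 SD of response in nonfluorescent compounds, cut at about 42% in these data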
# APJ ag = activates the human apelin receptor APJ; activation, % at 20 µM; CHO-K1 APJ PathHunter beta-arrestin, luminescence; 0% DMSO wells, 100% apelin; P35414; 330,000 tested, 0.11% active;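 active means activation more than six SD over the plate average, tested at 20 µM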;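 further: 0% = DMSO alone and 100% = apelin-13 at 10 nM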
#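 Test system – PathHunter CHO-K1 APJ (AGTRL-1) beta-arrestin reporter cells · Input – 1000 cells/well · Compound – single test compound dose, 20 µM final, 1% DMSO · Times – compound stimulation 90 min at 25 °C, detection 60 min · Technique – beta-gal luminescence · Read-out basis – APJ–arrestin association signal · Control set – negative DMSO alone, positive Apelin-13 at 10 nM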
# PfG6PD inh = PfG6PD (Plasmodium falciparum) enzyme inhibition | AID 504690 | 350,000 tested, 0.78% active | PfGluPho enzyme, NADPH resazurin-diaphorase fluorescence | inhibition, % at 20 µM;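 active means inhibition reaching at least a set limit at 20 µM in the primary screen, cut at about 59% in these data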;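 further: 0% = DMSO wells with substrate and 100% = DMSO wells lacking glucose-6-phosphate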
# APJ antag = APJ receptor antagonism. P35414. AID 2521. CHO-K1 APJ beta-arrestin complementation, luminescence. inhibition, % at 20 µM. 330,000 tested, 0.32% active;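 active means inhibition above about 40% at 20 µM, limit read from the data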;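 further: cells challenged with 10 nM apelin-13 agonist together with compound; plate controls were apelin-13 plus DMSO wells for no effect and DMSO wells lacking apelin-13 for full effect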
# APJ antag confirm = confirmation of human APJ apelin receptor antagonists | shares compounds with APJ antag | APJ beta-arrestin recruitment, luminescence, antagonist mode | inhibition, % at 20 µM | 950 tested, 66% active | AID 2766; in the data active means inhibition above about 50%
# Numbers without * were called inactive; x = not tested or not shown. Hits are enriched below; roughly 1.7% of the tested compounds scored in any of these assays.
SMILES,CXCR6 block,CCR6 antag,Beta2AR agonist,APJ ag,PfG6PD inh,APJ antag,APJ antag confirm
O=C(NNc1nc2ccccc2s1)c1ccc(F)cc1,-1,-8,-5,4,3,-21,x
COc1ccc(N2CC(C(=O)NCCc3ccc(Cl)cc3)CC2=O)cc1 (stereo unspecified),3,-4,-2,2,9,5,x
Oc1ccc(N=Nc2c(O)ccc3ccccc23)cc1,39,54*,9,-11,26,50*,71*
COc1ccc(NC2=CC(c3ccc(OC)c(OC)c3)N(c3ccc(OC)cc3)C2=O)cc1 (stereo unspecified),-4,11,6,-3,22,1,x
CCOc1cc2[nH]c(=O)n(CCCCC(=O)N3CCCCCC3)c(=O)c2cc1OCC,-2,11,-4,3,-3,44*,1
Cc1cc(OCC(=O)N2CCOCC2)ccc1NC(=O)c1ccccc1C,-6,7,-4,-4,-15,11,x
Cc1ccccc1NCC(=O)c1ccc(Br)cc1,22,49,8,-14,-105,46*,99*
COc1cc(Cl)cc(/C=C/c2ccc3cccc(O)c3n2)c1OC,40,41,3,-8,20,41*,37
CC(=O)c1ccc(NC(=O)CCNC(=O)c2ccccc2Cl)cc1,-5,-11,-2,3,5,4,x
O=C(O)COn1c(-c2ccccc2)nc2ccc([N+](=O)[O-])cc21,-12,3,-1,-1,57,-5,x
NC(=O)c1csc(-c2ccncc2)n1,0,14,0,-1,-10,-17,x
CCOC(=O)C1=CN(c2cccc(F)c2)C=C(C(=O)OCC)C1c1cc(OC)c(O)c([N+](=O)[O-])c1,27,49,5,-4,7,44*,23
O=C(Cc1ccccc1)NCC(=O)OCc1ccc([N+](=O)[O-])cc1,-2,11,6,-3,-9,-6,x
CC(C)CNC(=O)C1(C)CCCN1Cc1ccc(OC(F)(F)F)cc1 (stereo unspecified),5,x,x,x,x,x,x
Cc1c(CCOC(=O)c2ccc(Cl)cc2Cl)sc[n+]1CC(=O)c1ccc(Br)cc1,0,38,5,-7,0,15,x
CCOC(=O)C1=C(c2ccccc2)N=c2s/c(=C\c3ccc(O)cc3)c(=O)n2C1c1cccs1 (stereo unspecified),18,53*,-31,-8,9,42*,102*
CN(C)S(=O)(=O)n1cc(/C=C(\NC(=O)c2ccccc2Cl)C(=O)N2CCOCC2)c2ccccc21,0,-8,-3,-2,9,50*,23
CCOc1ccc(-c2c(C(=O)N/N=C/c3cccc(Br)c3)nnn2-c2nonc2N)cc1,15,18,-6,-4,47,45*,47
Nc1nc(-c2ccc(Cl)cc2)c(N=Nc2ccc(S(=O)(=O)N3CCOCC3)cc2)s1,51*,71*,9,-4,2,49*,89*
O=C(CCNC(=O)C1CCN(S(=O)(=O)c2ccccc2)CC1)NCc1cccnc1,-1,x,x,x,-16,x,x
Cc1ccc(N2C(=O)C(Cc3ccc(O)cc3)NC2=S)cc1C (stereo unspecified),8,-44,-2,1,-18,67*,42
COc1ccccc1-c1cnc(C(O)c2ccc(Cl)c(Cl)c2)[nH]1 (stereo unspecified),-8,x,x,x,x,x,x
Cc1ccc(S(=O)(=O)N2CCN(CCc3ccccc3)CC2)c(C)c1,5,-9,-13,-1,13,6,x
c1ccc(-c2nc(-c3ccco3)cs2)nc1,11,16,-1,-11,18,53*,27
OC1c2c(F)cccc2N=C2CCCCCN21 (stereo unspecified),-4,x,x,x,x,x,x
SMILES,CXCR6 block,CCR6 antag,Beta2AR agonist,APJ ag,PfG6PD inh,APJ antag,APJ antag confirm
Cc1ccc(C)c(NCC(=O)c2ccc(Cl)cc2)c1,22,60*,14,-14,-88,73*,88*
Cc1cccc(OCC(=O)NCC(=O)N/N=C/c2cc(Br)ccc2OCc2ccccc2)c1,4,6,-3,-2,19,21,x
Cc1cc(-c2cc(NC=O)c3ncc(-c4cccc(C(=O)NCCN(C)C)c4)n3c2)cc(C)c1O,-2,x,x,x,x,x,x
Cc1ccc2cccc(N)c2n1,0,10,7,2,17,41*,2
COc1cccc2sc(Nc3nnc(-c4cccs4)o3)nc12,13,29,8,-6,-5,42*,3
COc1cccc2sc(Nc3nc(-c4ccccn4)cs3)nc12,37,x,20,-7,x,52*,23
CCOc1cc(/C=C2\SC(=S)N(Nc3ccccc3)C2=O)ccc1O,44*,62*,-58,-11,-23,52*,108*
CCC(=O)OC1(C)C(=O)C2=COC(c3ccc(OC)cc3)=CC2=C(Br)C1=O (stereo unspecified),5,6,-1,10,26,-33,x
CCOC(=O)c1ccc(S(=O)(=O)NNC(=O)c2cccc(N(C)C)c2)cc1,-1,5,-6,0,-4,50*,19
COc1cc(/C=C/c2sc3ccccc3[n+]2CCCS(=O)(=O)[O-])ccc1O,51*,55*,-10,-9,39,51*,100*
Cc1cc(OCC(=O)N2CCC(C(=O)O)CC2)c2c(C)c(C)c(=O)oc2c1,1,1,-10,-3,4,12,x
COc1cc(/C=C2\SC(=S)N(C(Cc3ccccc3)C(=O)O)C2=O)ccc1O (stereo unspecified),26,30,-16,-7,1,48*,82*
COc1cc(/C=C2/C(=O)N(c3cccc(Br)c3)N=C2C)cc(OC)c1O,59*,72*,15,-10,28,54*,82*
O=C1CCN(Cc2ccc(Br)cc2)CCN1[C@H](CO)Cc1ccccc1,25,19,-5,-5,3,45*,30
CN(C(=O)c1ccccc1F)C(c1ccccc1)c1ccccc1,-5,10,-1,-3,-24,10,x
CC(=O)Nc1ccc(NC(=O)CCC(=O)OCC(=O)c2ccc(C)c([N+](=O)[O-])c2)cc1,10,42,4,-9,-14,70*,55*
CCCc1nc2sc3c(=O)n(N)cnc3c2c2c1COC(C)(C)C2,x,x,x,-4,x,-3,x
CCCOc1ccc(C(=O)NNC(=S)NC(=O)CC)cc1,48*,78*,-3,-9,31,54*,94*
Cc1cc(C)n(CCc2nc(-c3ccco3)cs2)n1,7,18,-4,-11,32,56*,20
